High-throughput results: PubChem BioAssay, several laboratories
An excerpt weighted towards active compounds, which were near 1.9% of everything screened.
GRK2 inh: human GRK2 inhibition via aptamer displacement. 330,000 compounds, 0.59% hits. bead flow cytometry, FAM-aptamer displacement from GRK2. AID 488847. P25098. inhibition of aptamer binding, % at 10 µM;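 active means inhibition of aptamer binding above 40%, roughly 3 SD of noise, on plates passing a quality check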;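 further: median bead fluorescence of bound FAM aptamer so fluorescent compounds give negative values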
Rin1-Abl PPI inh: inhibitors of human Rin1-Abl protein interaction; P00519+Q13671; TR-FRET Rin1/Abl binding, biochemical; inhibition, % at 7.35 µM; 360,000 compounds, 0.4% hits; AID 588664; in the data active means inhibition above about 5%, passing the limit was not always enough
SR-BI uptake up: SR-BI HDL lipid transfer activation; activation, % at 12.5 µM; CHO ldlA[mSR-BI] cells, DiI-HDL uptake fluorescence, 3 h; 100 = double the neutral-control signal; 320,000 compounds, 0.096% hits;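 active means mean replicate activation of at least 60% and every replicate at or above 60%; inconclusive means mean or all-replicate condition met, but not both; inactive means mean below 60% and not all replicates reaching 60%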;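 further: 0% = median plate neutral-control signal and 100% = twice that signal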
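Test system: SR-BI-overexpressing, LDLR-lacking CHO cells; Also added: labelled HDL, 10 µg/mL; Measured by: bottom-read cell fluorescence after medium removal, ex 550/em 595 nm; Timing: 3 h uptake period with compound, 37 °C; Buffer or medium: F12, 0.5% BSA, 25 mM HEPES; Doses: single compound concentration, delivered by pin transfer.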
SR-BI HDL uptake: mouse SR-BI HDL lipid transfer inhibition; AID 488896; 320,000 compounds, 0.96% hits; inhibition, % at 12.5 µM; ldlA[mSR-BI] CHO cells, DiI-HDL uptake fluorescence, 3 h; Q61009;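 active means mean replicate inhibition of at least 70% and a set share of replicates each scoring 70 or more; inconclusive means meets just one of the two criteria; inactive means fails both criteria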;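 further: 0% = median of neutral control wells and 100% = median of positive control wells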
An asterisk follows results filed as active; i = inactive; ? = inconclusive; nt = no result given.

SMILES	GRK2 inh	Rin1-Abl PPI inh	SR-BI uptake up	SR-BI HDL uptake
CC(=O)c1cccc(Nc2nc(-c3sc(C)nc3C)cs2)c1	1	0	-71	71*
CCOC(=O)N1CCC(NC(=S)Nc2ccc3nc(N4CCN(C)CC4)cc(C)c3c2)CC1	0	0	112*	-112
CC(=NNC(=O)c1ccncc1)c1ccc2ccccc2c1O	nt	1	-127	127*
Cc1ccc2oc(-c3cccc(NC(=O)c4ccccn4)c3)nc2c1	3	3	-8	8
CCOC(=O)C1CCCN(C(=O)Cn2ncc3c([nH]c4ccc(C)cc43)c2=O)C1 (centres undefined)	0	-1	-3	3
Cc1ccc(S(=O)(=O)N2CC3(O)CN(C(=O)OC(C)C)N(C(=O)OC(C)C)CC3(OC(=O)NCc3ccccc3)C2)cc1 (centres undefined)	nt	3	nt	nt
O=C(N/N=C/c1cn(-c2ccccc2)nc1-c1ccc(F)cc1)c1ccc2c(c1)OCO2	0	2	-74	74*
CN(C)c1ccc(-c2csc(C(C)(O)c3cccc(F)c3)n2)cc1 (centres undefined)	nt	-3	nt	nt
CC1(C)OC(c2ccccc2)=C/C(=C/C=N/NC(=O)c2ccncc2)O1	0	-2	-90	90*
COc1ccc(OCC(=O)Nc2ccccc2Cl)cc1	1	2	21	-21
CCCOc1ccc(-c2c(C(=O)N/N=C/c3ccc(C)cc3)nnn2-c2nonc2N)cc1	1	1	nt	nt
C=CCOc1ccc2cccc(/C=N/NC(=O)c3cc4cc([N+](=O)[O-])ccc4s3)c2c1	0	-3	-77	77*
Cn1c(N)c(S(=O)(=O)N2CCN(C(=O)c3ccco3)CC2)c(=O)n(C)c1=O	0	0	5	-5
COc1cccc(NC(=O)c2sc3ncn(CC(=O)N4CCN(c5ccccn5)CC4)c(=O)c3c2C)c1	0	-2	-79	79*
Cc1nn2c(NCC(C)C)c3c(nc2c1-c1ccccc1)CCC3	5	2	-19	19
Cc1nn(-c2ccccc2)c2nc(-c3cccs3)cc(C(=O)NN)c12	3	4	-84	84*
CCOc1ccccc1NC(=O)c1cccc2ccccc12	0	-2	-70	70*
Cc1ccc(Cn2ccsc2=NC(=O)CCl)cc1	0	1	12	-12
COc1ccc(C(OC(=O)c2ccco2)C(=O)NC2CCCCC2)cc1OC (centres undefined)	0	0	336*	-336
Cc1ccc2c(c1)c1c3n2CCN(C(=O)CN2CCN(C)CC2)C3CCC1 (centres undefined)	0	-2	-15	15
CC1CCN(S(=O)(=O)c2ccc3c(c2)oc(=O)n3CC(=O)N2c3ccccc3CC2C)CC1 (centres undefined)	0	-2	-73	73*
COc1cccc(-c2cc(C(F)(F)F)n3nc(C(=O)N4CCCCC4c4cccnc4)cc3n2)c1 (centres undefined)	1	0	-77	77*
CCc1ccccc1NC(=O)CC1SCCNC1=O (centres undefined)	1	6	27	-27
COC(=O)C1=C(N)OC2=C(C(=O)CC(C)(C)C2)C1c1cccs1 (centres undefined)	1	0	822*	i
C=C(C)c1cc2c(ccc3ccc(=O)oc32)o1	0	-2	5	-5
SMILES	GRK2 inh	Rin1-Abl PPI inh	SR-BI uptake up	SR-BI HDL uptake
COc1ccc(/C=C/c2c(-c3ccccc3OC)sc3ccccc23)cc1OC	5	1	-46	46
COc1cccc(N2[C@@H](CC(=O)O)c3ccccc3S2(=O)=O)c1	3	0	13	-13
C/C(=N/Nc1ccc([N+](=O)[O-])cc1)c1c[nH]c2ccccc12	1	3	-127	127*
COc1cc(/C=N/Nc2ccc(C(=O)O)cc2)cc(OC)c1OC	1	0	nt	nt
COc1cc(N)ccc1Nc1c2ccccc2nc2ccccc12	nt	-27	nt	nt
Cc1oc(-c2ccc(Cl)cc2)nc1CN1CCCC(C(=O)NCCCN2CCOCC2)C1 (centres undefined)	0	5	3	-3
COc1ccccc1NC(=O)COC(=O)Cn1c(C)csc1=O	nt	-3	nt	nt
COc1ccc2ccccc2c1/C=N/NC(=O)c1nnn(-c2nonc2N)c1C(C)C	2	-3	-77	77*
CC(OC(=O)Cc1c[nH]c2ccccc12)C(=O)c1ccccc1 (centres undefined)	2	5	7	-7
CCc1cc(CNC(=O)c2ccc(OC3CCN(CCc4ccccc4)CC3)cc2)on1	49*	0	7	-7
Cc1nc2ccccc2c(=O)n1/N=C/c1ccc2ccccc2c1O	1	-3	-90	90*
Cc1cccc(N2CCN(C(=O)c3c(-c4ccccc4Cl)noc3C)CC2)c1C	0	-3	-28	28
CC1(C(=O)OCC(=O)NC(=O)NCc2ccccc2)CC1(Cl)Cl (centres undefined)	1	3	62*	-62
COc1ccc(-c2sc3ccccc3c2/C=C/c2ccc(OC)c(OC)c2)cc1	1	6	-82	82*
COc1cc(-c2nc(-c3cccnc3)no2)cc(OC)c1OC	2	-1	-17	17
O=C(COC(=O)CCSc1ccc(F)cc1)NCc1ccc(F)cc1	2	7	6	-6
CC(C)NC(=S)NCc1cccnc1	99*	0	1	-1
O=C(CSc1nnc(COc2ccc(Cl)cc2)o1)N1c2ccccc2CCc2ccccc21	1	-1	-75	75*
O=C(N/N=C/c1cc([N+](=O)[O-])ccc1O)c1cccc2cc[nH]c12	3	-5	-144	144*
C/C(=N\NC(=O)c1cccc(N/N=C(\C)c2cc(O)ccc2O)c1)c1cc(O)ccc1O	0	0	-85	85*
CC(C)(C)c1cc(C(=O)C[n+]2ccc(C(=O)NCCCO)cc2)cc(C(C)(C)C)c1O	0	-2	nt	nt
C=CC(C)(C)c1c(O)c(CC=C(C)C)c(O)c2c(=O)c3ccc(O)c(O)c3oc12	2	7	-123	123*
Nc1nonc1C(=O)N/N=C/c1cc(Br)ccc1O	1	nt	-138	138*
Cc1ccccc1-n1c(SCC(=O)N/N=C/C=C/c2ccccc2[N+](=O)[O-])nc2ccccc2c1=O	6	1	-79	79*
CNC(=O)c1c(NC(=O)c2ccc(N3C(=O)CCC3=O)cc2)sc2c1CCC(C)C2 (centres undefined)	1	2	-58	58
COc1ccccc1NC(=O)Nc1nc(CC(=O)Nc2ccc(OC)c(OC)c2)cs1	1	3	-82	82*
CC12CN3CC(C)(CN(C1)C3c1ccc(Cl)cc1Cl)C2O (centres undefined)	2	4	79*	-79
